From ChEMBL document CHEMBL1132611, “Novel, potent, and selective phosphodiesterase-4 inhibitors as antiasthmatic agents: synthesis and biological activities of a series of 1-pyridylnaphthalene derivatives” (J Med Chem, 1999)
Where “and” joins values, the source holds several entries; their conditions need not be identical. Equal values may be shown once.

Columns and labels:
Phosphodiesterase 3 [1] = molecular target: T1, Phosphodiesterase 3 (Homo sapiens, UniProt Q14432+Q13370); experiment: Inhibition of guinea pig cardiac ventricle Phosphodiesterase 3; assay type: protein assay, Cavia porcellus; details: target entry is the homologue from another species
Outline: (§1)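 PDE1, 2 and 3 came from guinea pig cardiac ventricle and PDE4 and 5 from lung, separated by Resource-Q anion exchange on a sodium acetate gradient at pH 6.5. Assays used 1.0 µM [3H]cAMP or [3H]cGMP in 50 mM Tris-HCl pH 8.0, 5 mM MgCl2 and 4 mM 2-mercaptoethanol, for 30 min at 30 °C. Substrate hydrolysis was kept at or below 20%. Triplicates were run at 3–4 inhibitor levels, and IC50 was read graphically.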

Phosphodiesterase 4 [2] = molecular target: T2, Phosphodiesterase 4 (Homo sapiens, UniProt P27815+Q08499+Q07343+Q08493); experiment: In vitro inhibition of Phosphodiesterase 4 from guinea pig lung; assay type: protein assay, Cavia porcellus; details: target entry is the homologue from another species
Phosphodiesterase 3 [3] = molecular target: T1, Phosphodiesterase 3; experiment: In vitro inhibition of Phosphodiesterase 3 activity from guinea pig cardiac ventricle; assay type: protein assay, Cavia porcellus; details: target entry is the homologue from another species; outline: as §1
Cavia porcellus [4] = experiment: Inhibition of antigen-induced bronchoconstriction in guinea pigs at 1 mg/kg intravenous dose; assay type: functional
Outline: (§2)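 Male Hartley guinea pigs were passively sensitised with iv rabbit anti-ovalbumin antiserum and challenged with ovalbumin 30 µg/kg iv 20–28 h later. Animals were under α-chloralose anaesthesia, ventilated, and paralysed with gallamine. Overflow volume was measured by Konzett–Rössler and expressed as a percentage of the maximum. Compound was given iv 2 min before challenge. ED50 came from the dose–inhibition curve with 95% confidence limits.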

Phosphodiesterase 1 = Phosphodiesterase 1 (Homo sapiens, UniProt P54750+Q01064+Q14123); experiment: Inhibition of Phosphodiesterase 1 of guinea pig cardiac ventricle; assay type: protein assay, Cavia porcellus; details: target entry is the homologue from another species; outline: as §1
Cavia porcellus [5] = experiment: Change in guinea pig heart rate at 1 mg/kg intravenous dose; assay type: functional
Cavia porcellus [6] = experiment: Change in guinea pig heart rate at 0.1 mg/kg intravenous dose; assay type: functional
Cavia porcellus [7] = experiment: Inhibition of antigen-induced bronchoconstriction in guinea pigs 0.1 mg/kg intravenous dose; assay type: functional; outline: as §2
Cavia porcellus [8] = experiment: Inhibition of antigen-induced bronchoconstriction in guinea pigs 0.3 mg/kg intravenous dose; assay type: functional; outline: as §2
Cavia porcellus [9] = experiment: Change in guinea pig heart rate at 0.3 mg/kg intravenous dose; assay type: functional
Cavia porcellus [10] = species on record: Cavia porcellus; experiment: Inhibition of antigen-induced bronchoconstriction in guinea pigs; assay type: functional; outline: as §2
Cavia porcellus [11] = experiment: Change in guinea pig heart rate at 3 mg/kg intravenous dose; assay type: functional
Cavia porcellus [12] = species on record: Cavia porcellus; experiment: Inhibition of antigen-induced bronchoconstriction in guinea pigs (95% confidence); assay type: functional; outline: as §2
Cavia porcellus [13] = experiment: Inhibition of antigen-induced bronchoconstriction in guinea pigs 3 mg/kg intravenous dose; assay type: functional; outline: as §2
Cavia porcellus [14] = experiment: Change in guinea pig heart rate at 0.03 mg/kg intravenous dose; assay type: functional
Cavia porcellus [15] = experiment: Inhibition of antigen-induced bronchoconstriction in guinea pigs at 0.03 mg/kg intravenous dose; assay type: functional; outline: as §2
Phosphodiesterase 4 [16] = molecular target: T2, Phosphodiesterase 4; experiment: Emetic effect in ferrets at peroral 30 mg/kg dose; assay type: functional, organism-based; parameters: dose 30 mg/kg; details: Mustela putorius furo; target entry is the homologue from another species
Phosphodiesterase 4 [17] = molecular target: T2, Phosphodiesterase 4; experiment: Emetic effect in ferrets at peroral 10 mg/kg; assay type: functional, organism-based; parameters: dose 10 mg/kg; details: Mustela putorius furo; target entry is the homologue from another species
Phosphodiesterase 4 [18] = molecular target: T2, Phosphodiesterase 4; experiment: (§3) Displacement of [3H]- rolipram binding to guinea pig brain; assay type: tissue-based, Cavia porcellus; details: target entry is the homologue from another species
Outline: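 Guinea pig brain membranes were made by homogenising in 20 mM Tris-HCl pH 7.4 with 2 mM MgCl2 and 0.1 mM DTT, spun at 45000g, washed and stored at -80 °C. Competition used 3 nM [3H]-(±)-rolipram at 30 °C for 60 min in 25 mM Tris-HCl pH 7.4, 5 mM MgCl2 and 0.05 mM 5'-AMP. Bound ligand was separated by filtration and counted by scintillation.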

Cavia porcellus [19] = species on record: Cavia porcellus; experiment: Inhibition of histamine-induced bronchoconstriction in guinea pigs (95% confidence); assay type: functional
Outline: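 Guinea pigs received intraduodenal compound, and bronchoconstriction was induced with histamine dihydrochloride 2 µg/kg iv. Pulmonary inflation pressure was recorded in ventilated, gallamine-paralysed animals. ED50 was taken from the dose–inhibition curve using at least three doses, with 95% confidence limits.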

Phosphodiesterase 4 [20] = molecular target: T2, Phosphodiesterase 4; experiment: Emetic effect in ferrets at peroral 100 mg/kg; assay type: functional, organism-based; parameters: dose 100 mg/kg; details: Mustela putorius furo; target entry is the homologue from another species
Cavia porcellus [21] = experiment: Inhibition of antigen-induced bronchoconstriction in guinea pigs at 0.01 mg/kg intravenous dose; assay type: functional; outline: as §2
Cavia porcellus [22] = experiment: Change in guinea pig heart rate at 0.01 mg/kg intravenous dose; assay type: functional
[23] = molecular target: cGMP-dependent 3',5'-cyclic phosphodiesterase (Homo sapiens, UniProt O00408); experiment: Inhibition of guinea pig cardiac ventricle Phosphodiesterase 2; parameters: species or system Cavia porcellus; details: target entry is the homologue from another species; outline: as §1
Phosphodiesterase 4 [24] = molecular target: T2, Phosphodiesterase 4; experiment: Emetic effect in ferrets at peroral 100 mg/kg dose; assay type: functional, organism-based; parameters: dose 100 mg/kg; details: Mustela putorius furo; target entry is the homologue from another species
Phosphodiesterase 4 [25] = molecular target: T2, Phosphodiesterase 4; experiment: as §3; assay type: tissue-based, Cavia porcellus; details: target entry is the homologue from another species; remark: listed apart in the source
Canis familiaris [26] = experiment: Emetic effect in dog at 1 mg/kg dose, iv; assay type: functional, Canis lupus familiaris
Phosphodiesterase 4 [27] = molecular target: T2, Phosphodiesterase 4; experiment: Inhibition of guinea pig lung Phosphodiesterase 4; assay type: protein assay, Cavia porcellus; details: target entry is the homologue from another species; outline: as §1
Canis familiaris [28] = experiment: Emetic effect in dog at 0.3 mg/kg dose, iv; assay type: functional, Canis lupus familiaris

cGMP-dependent 3',5'-cyclic phosphodiesterase, sequence (O00408 whole entry): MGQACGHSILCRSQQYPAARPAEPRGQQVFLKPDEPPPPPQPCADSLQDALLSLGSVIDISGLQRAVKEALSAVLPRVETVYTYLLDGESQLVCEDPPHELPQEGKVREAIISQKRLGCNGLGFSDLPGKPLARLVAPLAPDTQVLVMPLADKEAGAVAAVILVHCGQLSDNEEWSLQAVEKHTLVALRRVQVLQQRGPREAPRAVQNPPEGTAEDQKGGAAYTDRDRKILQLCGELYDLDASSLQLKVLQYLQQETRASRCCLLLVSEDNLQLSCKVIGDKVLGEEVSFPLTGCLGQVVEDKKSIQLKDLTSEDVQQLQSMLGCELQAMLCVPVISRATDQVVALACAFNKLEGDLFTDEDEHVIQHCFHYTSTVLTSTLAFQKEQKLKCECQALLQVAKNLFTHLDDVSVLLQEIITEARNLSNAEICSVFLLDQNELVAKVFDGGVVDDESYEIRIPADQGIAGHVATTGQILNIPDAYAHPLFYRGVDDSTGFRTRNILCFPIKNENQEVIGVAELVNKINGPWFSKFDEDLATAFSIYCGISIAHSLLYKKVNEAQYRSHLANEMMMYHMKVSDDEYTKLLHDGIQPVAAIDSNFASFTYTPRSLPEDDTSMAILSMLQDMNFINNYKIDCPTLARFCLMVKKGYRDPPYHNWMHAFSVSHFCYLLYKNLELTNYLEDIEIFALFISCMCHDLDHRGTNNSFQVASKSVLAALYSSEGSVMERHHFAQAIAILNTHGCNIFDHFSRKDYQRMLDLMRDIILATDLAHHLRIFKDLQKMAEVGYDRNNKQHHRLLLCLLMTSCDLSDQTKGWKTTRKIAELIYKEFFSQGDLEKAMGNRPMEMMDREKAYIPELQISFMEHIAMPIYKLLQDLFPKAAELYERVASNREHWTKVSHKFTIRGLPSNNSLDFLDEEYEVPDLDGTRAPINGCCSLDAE

SMILES	IC50 (Phosphodiesterase 4 [2]) [nM]	IC50 (Phosphodiesterase 3 [3]) [nM]	IC50 (Phosphodiesterase 1) [nM]	Reduction (Cavia porcellus [7]) [%]	ED50 (Cavia porcellus [12]) [mg/kg]	further results
COc1cc2c(-c3ccnc(-n4nc(-c5cccnc5)c5ccccc5c4=O)c3)c(CO)c(CO)cc2cc1OCc1ccccc1.Cl.Cl	700					IC50 (Phosphodiesterase 3 [1]): > 100000 nM
COc1cc2cc(CO)c(CO)c(-c3ccnc(-n4ccccc4=O)c3)c2cc1OC	80	2000	50000			
COc1cc2cc(CO)c(CO)c(-c3ccnc(-n4ncc5ccccc5c4=O)c3)c2cc1OC	0.68	250	5000	25	0.24	Heart rate (Cavia porcellus [5]): 11 delta beats min-1; Heart rate (Cavia porcellus [6]): 16 delta beats min-1; Heart rate (Cavia porcellus [11]): 55 delta beats min-1; Reduction (Cavia porcellus [4]): 87%; Reduction (Cavia porcellus [13]): 91%
COc1cc2cc(CO)c(CO)c(-c3ccnc(-n4nc(-c5ccccn5)c5ccccc5c4=O)c3)c2cc1OC.Cl	0.55	170	4000	40	0.18	Heart rate (Cavia porcellus [5]): 22 delta beats min-1; Heart rate (Cavia porcellus [6]): 5 delta beats min-1; Reduction (Cavia porcellus [8]): 78%; Heart rate (Cavia porcellus [14]): 3 delta beats min-1; Heart rate (Cavia porcellus [9]): 7 delta beats min-1; Reduction (Cavia porcellus [4]): 87%; Reduction (Cavia porcellus [15]): -25%
COc1cc2c(-c3ccnc(-n4nc(-c5cccnc5)c5ccccc5c4=O)c3)c(CO)c(CO)cc2cc1OC1CCCC1.Cl	30	690				
COc1cc2cc(CO)c(CO)c(-c3ccnc(-n4nc(-c5cccnc5)c5ccccc5c4=O)c3)c2cc1OCc1ccccc1.Cl	17	16000				
COc1ccc(C2CNC(=O)C2)cc1OC1CCCC1 (racemic) [ROLIPRAM]		> 300000	> 100000			IC50 [23]: > 100000 nM
COc1cc2cc(CO)c(CO)c(-c3ccnc(-n4c(=O)ccc5ccccc54)c3)c2cc1OC	2.8	330	2000	68	0.12	Emesis (vomiting/tested) (Phosphodiesterase 4 [24]): 4; Reduction (Cavia porcellus [4]): 86%; Ki (Phosphodiesterase 4 [25]): 6.2 nM; ED50 (Cavia porcellus [19]): 0.4 mg/kg; Reduction (Cavia porcellus [13]): 90%; Reduction (Cavia porcellus [15]): -11%
COc1cc2cc(COC(C)=O)c(COC(C)=O)c(-c3ccnc(-n4nc(-c5cccnc5)c5ccccc5c4=O)c3)c2cc1OC.Cl	190	3500				
CCOc1cc2cc(CO)c(CO)c(-c3ccnc(-n4nc(-c5cccnc5)c5ccccc5c4=O)c3)c2cc1OCC.Cl [T-2585.HCL]		1800	10000	57	0.063	Heart rate (Cavia porcellus [6]): 3 delta beats min-1; IC50 [23]: 1300 nM; Reduction (Cavia porcellus [8]): 84%; Emesis (vomiting/tested) (Phosphodiesterase 4 [16]): 4; Emesis (vomiting/tested) (Phosphodiesterase 4 [17]): 4; Emesis (Canis familiaris [26]): 4 vomiting/tested; IC50 (Phosphodiesterase 4 [27]): 0.13 nM; Heart rate (Cavia porcellus [14]): 4 delta beats min-1; Heart rate (Cavia porcellus [9]): 2 delta beats min-1; Emesis (Canis familiaris [28]): 8 vomiting/tested; Ki (Phosphodiesterase 4 [18]): 2.6 nM; ED50 (Cavia porcellus [19]): 0.033 mg/kg; Reduction (Cavia porcellus [15]): 37%
COc1cc2cc(CO)c(CO)c(-c3ccnc(-n4c(=O)c5ccccc5c5ccccc54)c3)c2cc1OC	0.2	41			1.2	Heart rate (Cavia porcellus [5]): 18 delta beats min-1; Heart rate (Cavia porcellus [11]): 15 delta beats min-1; Reduction (Cavia porcellus [4]): 38%; Reduction (Cavia porcellus [13]): 91%
Cl.O=c1c2ccccc2c(-c2cccnc2)nn1-c1cc(-c2c(CO)c(CO)cc3ccccc23)ccn1	5000	50000	> 100000			
COc1cc2cc(CO)c(CO)c(-c3ccnc(-n4ccc(=O)c5ccccc54)c3)c2cc1OC	40	400	9000			

Continued, in another order:

IC50 (Phosphodiesterase 4 [2]) [nM]	IC50 (Phosphodiesterase 3 [3]) [nM]	IC50 (Phosphodiesterase 1) [nM]	SMILES	Reduction (Cavia porcellus [7]) [%]	ED50 (Cavia porcellus [12]) [mg/kg]	further results
0.7	81		COc1cc2cc(CO)cc(-c3ccnc(-n4nc(-c5cccnc5)c5ccccc5c4=O)c3)c2cc1OC.Cl			Reduction (Cavia porcellus [4]): 33%
15	5600		COc1cc2cc(CO)c(CO)c(-c3cccc(-n4nc(-c5cccnc5)c5ccccc5c4=O)n3)c2cc1OC.Cl			
0.49	100	2000	COc1cc2cc(CO)c(CO)c(-c3ccnc(-n4nc(-c5ccncc5)c5ccccc5c4=O)c3)c2cc1OC.Cl	15		Heart rate (Cavia porcellus [5]): 29 delta beats min-1; Heart rate (Cavia porcellus [6]): 12 delta beats min-1; Reduction (Cavia porcellus [8]): 82%; Heart rate (Cavia porcellus [9]): 10 delta beats min-1; Reduction (Cavia porcellus [4]): 92%; ED50 (Cavia porcellus [10]): 0.17 mg/kg
40	80000	> 100000	COc1cc2cc(CO)c(CO)c(-c3ccc(-n4nc(-c5cccnc5)c5ccccc5c4=O)nc3)c2cc1OC.Cl			
0.16	490	3000	CCOc1cc2c(-c3ccnc(-n4nc(-c5cccnc5)c5ccccc5c4=O)c3)c(CO)c(CO)cc2cc1OC.Cl	39	0.18	Heart rate (Cavia porcellus [6]): 3 delta beats min-1; Reduction (Cavia porcellus [8]): 69%; Heart rate (Cavia porcellus [9]): 7 delta beats min-1
0.63	290	2000	COc1cc2cc(CO)c(CO)c(-c3ccnc(-n4nc(-c5cccnc5)c5ccccc5c4=O)c3)c2cc1OC.Cl	73	0.022	Heart rate (Cavia porcellus [6]): 1 delta beats min-1; Emesis (vomiting/tested) (Phosphodiesterase 4 [16]): 4; Emesis (vomiting/tested) (Phosphodiesterase 4 [17]): 6; Heart rate (Cavia porcellus [14]): 3 delta beats min-1; Ki (Phosphodiesterase 4 [18]): 3.5 nM; ED50 (Cavia porcellus [19]): 1.1 mg/kg; Emesis (vomiting/tested) (Phosphodiesterase 4 [20]): 4; Reduction (Cavia porcellus [21]): 34%; Heart rate (Cavia porcellus [22]): 1 delta beats min-1; Reduction (Cavia porcellus [15]): 61%
31	700		COc1cc2ccc(CO)c(-c3ccnc(-n4nc(-c5cccnc5)c5ccccc5c4=O)c3)c2cc1OC.Cl			
0.9	34	20000	CCOc1cc2cc(CO)c(CO)c(-c3ccnc(-n4nc(-c5cccnc5)c5ccccc5c4=O)c3)c2cc1OC.Cl	23	0.17	Heart rate (Cavia porcellus [6]; 0.1 mg/kg): 7 delta beats min-1 and 18 delta beats min-1; Reduction (Cavia porcellus [8]): 77%
150	29000		COC(=O)c1cc2cc(OC)c(OC)cc2c(-c2ccnc(-n3nc(-c4cccnc4)c4ccccc4c3=O)c2)c1C(=O)OC.Cl			
